Activity calls are given as the source filed them. The rule behind the calls is not given here.
Assays:
A549 = assay: Growth inhibition of human A549 cells after 72 hrs by MTT assay; type: functional, cell-based; conditions: A549, 72 h
Summary of the method: (§1)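 Cells grown in RPMI-1640 with 10% FBS, penicillin/streptomycin, 37 °C, 5% CO2; seeded 1-3 × 10^4/well, treated 24 h later in triplicate wells for 72 h. MTT (5 mg/mL) added in fresh medium for 4 h, formazan dissolved in DMSO, OD490 read; IC50 = concentration reducing absorbance by 50% versus vehicle-treated wells; triplicate experiments.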

[1] = Growth inhibition of human SGC7901 cells after 72 hrs by MTT assay; type: functional, cell-based; conditions: SGC-7901, 72 h; summary of the method: as §1
[2] = Growth inhibition of human HT1080 cells after 72 hrs by MTT assay; type: functional, cell-based; conditions: HT-1080, 72 h; summary of the method: as §1
Tubulin (Bos taurus) = Tubulin (Bos taurus) (UniProt Q6B856+Q862L2+Q862F3); assay: (§2) Inhibition of bovine brain tubulin polymerization incubated for 90 mins by fluorescence-based assay
Summary of the method: (§3)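 Fluorescence kit assay with purified bovine tubulin resuspended in ice-cold G-PEM (80 mM PIPES, 2 mM MgCl2, 0.5 mM EGTA, 1 mM GTP, 20% glycerol) and added to drug or DMSO vehicle. Reaction started by warming from 4 °C to 37 °C.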

Tubulin = Tubulin (Bos taurus, UniProt Q6B856+Q862L2+Q862F3); assay: as §2; summary of the method: as §3
Tubulin (Homo sapiens) [3] = target: T1, Tubulin (Homo sapiens) (UniProt P68371+Q9H4B7+P0DPH7+P68366+Q13509+Q71U36+P04350+Q3ZCM7+P07437+P68363+Q9BQE3+Q6PEY2+Q13885+Q9BVA1+Q9BUF5); assay: Induction of distortions in tubulin assembly in human HT1080 cells assessed as abnormal mitotic spindle formation at 2 fold IC50 level incubated for 48 hrs by immunofluorescence staining based fluorescence microscopy; type: cell-based; conditions: HT-1080
Summary of the method: (§4)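 Fixed in 4% formaldehyde/PBS 30 min at -20 °C, permeabilised with 0.1% Triton X-100, blocked in 5% BSA. Stained with α-tubulin primary (1:100, overnight 4 °C) and FITC anti-mouse secondary (1:1000, 3 h 37 °C), DAPI nuclei; fluorescence microscopy.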

Tubulin (Homo sapiens) [4] = target: T1, Tubulin (Homo sapiens); assay: Induction of distortions in tubulin assembly in human SGC7901 cells assessed as abnormal mitotic spindle formation at 2 fold IC50 level incubated for 48 hrs by immunofluorescence staining based fluorescence microscopy; type: cell-based; conditions: SGC-7901; summary of the method: as §4

Row | Compound | IC50 (A549) | IC50 [1] | IC50 [2] | inhibition (Tubulin (Bos taurus)) | IC50 (Tubulin) | Activity (Tubulin (Homo sapiens) [3]) | Activity (Tubulin (Homo sapiens) [4])
1 | COC(=O)Nc1nc2cc([Se]c3c(C)[nH]c4ccccc34)ccc2[nH]1 | 3.83 µM | 0.23 µM | 0.27 µM | – | – | – | –
2 | COC(=O)Nc1nc2cc(Sc3c[nH]c4ccccc34)ccc2[nH]1 | 0.39 µM | 2.62 µM | 0.88 µM | – | – | – | –
3 | COC(=O)Nc1nc2cc(S(=O)(=O)c3c(C)[nH]c4ccc(Cl)cc34)ccc2[nH]1 | > 10 µM | > 10 µM | > 10 µM | – | – | – | –
4 | COC(=O)Nc1nc2cc([S+]([O-])c3c(C)[nH]c4ccccc34)ccc2[nH]1 (stereo not drawn) | 7.98 µM | 9.93 µM | 9.85 µM | – | – | – | –
5 | COC(=O)Nc1nc2cc([S+]([O-])c3c(C)[nH]c4ccc(F)cc34)ccc2[nH]1 (stereo not drawn) | 3.27 µM | 3.51 µM | > 10 µM | – | – | – | –
6 | COC(=O)Nc1nc2cc(Sc3c[nH]c4ccc(C#N)cc34)ccc2[nH]1 | 5.14 µM | 0.12 µM | 0.62 µM | – | – | – | –
7 | COC(=O)Nc1nc2cc(C(=O)c3cccs3)ccc2[nH]1 [NOCODAZOLE] | 0.12 µM | 0.08 µM | 0.14 µM | – | – | Active | Active
8 | COC(=O)Nc1nc2cc([Se]c3c(C)[nH]c4ccc(Cl)cc34)ccc2[nH]1 | 2.98 µM | > 10 µM | > 10 µM | – | – | – | –
9 | COC(=O)Nc1nc2cc([S+]([O-])c3c[nH]c4ccccc34)ccc2[nH]1 (stereo not drawn) | 6.23 µM | 3.96 µM | 5.24 µM | – | – | – | –
10 | COC(=O)Nc1nc2cc(S(=O)(=O)c3c(C)[nH]c4ccc(F)cc34)ccc2[nH]1 | 9.08 µM | 4.18 µM | > 10 µM | – | – | – | –
11 | COC(=O)Nc1nc2cc([S+]([O-])c3c[nH]c4ccc(Br)cc34)ccc2[nH]1 (stereo not drawn) | > 10 µM | 5.19 µM | > 10 µM | – | – | – | –
12 | COC(=O)Nc1nc2cc([Se]c3c[nH]c4ccccc34)ccc2[nH]1 | 0.15 µM | 0.098 µM | 0.13 µM | Dose-dependent effect | 3.6 µM | Active | Active
13 | COC(=O)Nc1nc2cc(S(=O)(=O)c3c[nH]c4ccccc34)ccc2[nH]1 | 4.21 µM | 1.26 µM | 2.01 µM | – | – | – | –
14 | COC(=O)Nc1nc2cc(S(=O)(=O)c3c[nH]c4ccc(Br)cc34)ccc2[nH]1 | 7.42 µM | 7.44 µM | 3.18 µM | – | – | – | –
15 | COC(=O)Nc1nc2cc([Se]c3c[nH]c4ccc(Br)cc34)ccc2[nH]1 | 2.21 µM | 2.15 µM | 2.75 µM | – | – | – | –

Continued, in another order:

Row | IC50 (A549) | Compound | IC50 [1] | IC50 [2] | inhibition (Tubulin (Bos taurus)) | IC50 (Tubulin) | Activity (Tubulin (Homo sapiens) [3]) | Activity (Tubulin (Homo sapiens) [4])
16 | 5.07 µM | COC(=O)Nc1nc2cc([Se]c3c[nH]c4ccc(C#N)cc34)ccc2[nH]1 | 1.11 µM | 0.95 µM | – | – | – | –
17 | 1.19 µM | COC(=O)Nc1nc2cc(Sc3c[nH]c4ccc(Br)cc34)ccc2[nH]1 | 2.12 µM | 1.33 µM | Dose-dependent effect | 8.2 µM | – | –
18 | 0.83 µM | COC(=O)Nc1nc2cc(Sc3c(C)[nH]c4ccccc34)ccc2[nH]1 | 0.51 µM | 0.97 µM | – | – | – | –
19 | 1.15 µM | COC(=O)Nc1nc2cc([Se]c3c(C)[nH]c4ccc(F)cc34)ccc2[nH]1 | 1.12 µM | 1.69 µM | – | – | – | –
20 | > 10 µM | COC(=O)Nc1nc2cc(S(=O)(=O)c3c[nH]c4ccc(C#N)cc34)ccc2[nH]1 | > 10 µM | > 10 µM | – | – | – | –
21 | > 10 µM | COC(=O)Nc1nc2cc(S(=O)(=O)c3c(C)[nH]c4ccccc34)ccc2[nH]1 | > 10 µM | > 10 µM | – | – | – | –
22 | > 10 µM | COC(=O)Nc1nc2cc([S+]([O-])c3c(C)[nH]c4ccc(Cl)cc34)ccc2[nH]1 (stereo not drawn) | > 10 µM | > 10 µM | – | – | – | –
23 | 7.33 µM | COC(=O)Nc1nc2cc(Sc3c(C)[nH]c4ccc(Cl)cc34)ccc2[nH]1 | 3.38 µM | 4.13 µM | – | – | – | –
24 | 2.52 µM | COC(=O)Nc1nc2cc(Sc3c(C)[nH]c4ccc(F)cc34)ccc2[nH]1 | 1.2 µM | 3.27 µM | – | – | – | –
25 | > 10 µM | COC(=O)Nc1nc2cc([S+]([O-])c3c[nH]c4ccc(C#N)cc34)ccc2[nH]1 (stereo not drawn) | > 10 µM | 9.43 µM | – | – | – | –

Source: ChEMBL document CHEMBL3351665, “Synthesis and evaluation of benzimidazole carbamates bearing indole moieties for antiproliferative and antitubulin activities” (Eur J Med Chem, 2014)
